Blank lines part the entries; values can stand above or below the molecule they belong to.
What was measured:
[1] = Stability of VEN and ODV in rat plasma under different storage conditions; assay type: in vitro ADME; conditions: for Stability, Accuracy RE (%): n = 6
[2] = In vivo pharmacokinetic study of VEN and ODV in rats with or without vonoprazan; design: species or system Sprague-Dawley rats; conditions: rat; for AUC(0-t) / AUC(0-inf) / CL/F / Cmax / MRT last / MRT inf / Tmax / Vd/F / half-life: male, Sprague-Dawley, plasma, po, 20 mg/kg, rat plasma, VEN 20 mg/kg oral; for CL/F: CLz/F; for MRT last: MRT(0-t); for MRT inf: MRT(0-∞); for Vd/F: Vz/F; for half-life: t1/2z
[3] = test system: venlafaxine O-demethylation (ODV formation) in rat liver microsomes; no CYP named; experiment: Effect of vonoprazan on the metabolism of VEN; assay type: in vitro ADME; conditions: rat, rat liver microsomes, pH 7.4, probe venlafaxine (VEN), 2-16 μM
In short: (§1)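 Male Sprague–Dawley rat liver microsomes were prepared by differential centrifugation (9000 × g, then 105,000 × g). After 5 min pre-incubation at 37°C, NADPH started a 30 min reaction, stopped with ice-cold acetonitrile. ODV was measured by UPLC-MS/MS against a diazepam internal standard, in triplicate, and analysed by Lineweaver–Burk plots with slope and intercept replots.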

rat liver microsomes = experiment: Effect of vonoprazan on the metabolism of VEN; assay type: in vitro ADME; conditions: RLMs
In short: as §1

Enzyme kinetics = assay type: in vitro ADME; conditions: rat, rat liver microsomes, pH 7.4
In short: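 Rat liver microsomes (1 mg/mL) were incubated in 100 mM potassium phosphate pH 7.4 with 10 mM NADPH and venlafaxine. After 5 min pre-incubation at 37°C, NADPH started a 30 min reaction, stopped with ice-cold acetonitrile containing diazepam internal standard. ODV formation was quantified by UPLC-MS/MS. Km came from nonlinear regression of velocity versus substrate concentration on duplicate or triplicate determinations.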

[4] = 4°C, 24h, high QC (VEN 300, ODV 60 ng·mL^−1)
[5] = 4°C, 24h, low QC (VEN 3, ODV 0.6 ng·mL^−1)
[6] = Room Temperature, 6h, high QC (VEN 300, ODV 60 ng·mL^−1)
[7] = Room Temperature, 6h, low QC (VEN 3, ODV 0.6 ng·mL^−1)
[8] = −80°C, 7 Days, high QC (VEN 300, ODV 60 ng·mL^−1)
[9] = −80°C, 7 Days, low QC (VEN 3, ODV 0.6 ng·mL^−1)
[10] = + vonoprazan 5 mg/kg oral, 7 days
[11] = + vonoprazan 20 mg/kg oral, 7 days
[12] = VEN 20 mg/kg oral + vonoprazan 5 mg/kg
[13] = VEN 20 mg/kg oral + vonoprazan 20 mg/kg

Stability, Accuracy RE (%) [1, 4]: 108.96% | Stability, Accuracy RE (%) [1, 5]: 112.11% | Stability, Accuracy RE (%) [1, 6]: 109.57% | Stability, Accuracy RE (%) [1, 7]: 107.58% | Stability, Accuracy RE (%) [1, 8]: 106.85% | Stability, Accuracy RE (%) [1, 9]: 105.72% | AUC(0-t) [2, 10]: 221 ± 31.5 ng·h/mL | AUC(0-t) [2, 11]: 469 ± 68.6 ng·h/mL | AUC(0-t) ([2]; without vonoprazan (control)): 155 ± 36.6 ng·h/mL | AUC(0-inf) [2, 10]: 225 ± 31.7 ng·h/mL | AUC(0-inf) [2, 11]: 492 ± 79.8 ng·h/mL | AUC(0-inf) ([2]; without vonoprazan (control)): 161 ± 43.5 ng·h/mL | CL/F [2, 10]: 1510 mL/min/kg | CL/F [2, 11]: 696 mL/min/kg | CL/F ([2]; without vonoprazan (control)): 2200 mL/min/kg | Cmax [2, 10]: 69.7 ± 30.1 ng/mL | Cmax [2, 11]: 109 ± 13.4 ng/mL | Cmax ([2]; without vonoprazan (control)): 58.1 ± 14.1 ng/mL | MRT last [2, 10]: 3.08 ± 0.48 h | MRT last [2, 11]: 3.92 ± 0.38 h | MRT last ([2]; without vonoprazan (control)): 2.82 ± 0.55 h | MRT inf [2, 10]: 3.28 ± 0.49 h | MRT inf [2, 11]: 4.44 ± 0.52 h | MRT inf ([2]; without vonoprazan (control)): 3.2 ± 1.16 h | Tmax [2, 10]: 0.95 ± 0.37 h | Tmax [2, 11]: 2.6 ± 0.55 h | Tmax ([2]; without vonoprazan (control)): 0.75 ± 0.18 h | Vd/F [2, 10]: 260 ± 41.5 L/kg | Vd/F [2, 11]: 142 ± 30.4 L/kg | Vd/F ([2]; without vonoprazan (control)): 374 ± 170 L/kg | half-life [2, 10]: 2.01 ± 0.36 h | half-life [2, 11]: 2.43 ± 0.75 h | half-life ([2]; without vonoprazan (control)): 2.05 ± 1.05 h | Increase of the metabolite (M. R.) compared with control group [2, 12]: 0.87 fold | Decrease of CLz/F compared with control group [2, 13]: 68.33% | Decrease of Vz/F compared with control group [2, 13]: 62.08% | Elevation of Cmax compared with control group [2, 13]: 0.88 fold | Elevation of Tmax compared with control group [2, 13]: 2.46 fold | Increase of AUC(0-∞) compared with control group [2, 13]: 2.05 fold | Increase of MRT(0-∞) compared with control group [2, 13]: 0.39 fold | Increase of the metabolite (M. R.) compared with control group [2, 13]: 1.34 fold
SMILES: CN(C)CC(c1ccc(O)cc1)C1(O)CCCCC1 (stereo not shown) [ODV, O-desmethylvenlafaxine]

IC50 at 30 min [3]: 5.54 µM | Ki’ (inhibition of VEN metabolism) (rat liver microsomes; mixed inhibition, Lineweaver-Burk): 11.29 µM | Ki (rat liver microsomes; read-out: Ki (inhibition of VEN metabolism), mixed inhibition, Lineweaver-Burk): 23.1 µM
SMILES: CNCc1cc(-c2ccccc2F)n(S(=O)(=O)c2cccnc2)c1 [Vonoprazan]
Inhibition mechanism on VEN metabolism (rat liver microsomes; competitive plus non-competitive): mixed inhibition

SMILES: COc1ccc(C(CN(C)C)C2(O)CCCCC2)cc1 (stereo not shown) [VEN, Venlafaxine]
Km at 30 min (Enzyme kinetics): 8.28 µM | Stability, accuracy range over three QC levels and three storage conditions ([1]; 4°C 24 hours, room temperature 4 hours, −80°C 7 days): 99.68–111.18% | Stability, Accuracy RE (%) [1, 4]: 106.95% | Stability, Accuracy RE (%) [1, 5]: 108.99% | Stability, Accuracy RE (%) [1, 6]: 102.08% | Stability, Accuracy RE (%) [1, 7]: 102.90% | Stability, Accuracy RE (%) [1, 8]: 105.33% | Stability, Accuracy RE (%) [1, 9]: 99.68% | AUC(0-t) [2, 10]: 689 ± 161 ng·h/mL | AUC(0-t) [2, 11]: 1910 ng·h/mL | AUC(0-t) ([2]; without vonoprazan (control)): 260 ± 102 ng·h/mL | AUC(0-inf) [2, 10]: 694 ± 163 ng·h/mL | AUC(0-inf) [2, 11]: 1920 ng·h/mL | AUC(0-inf) ([2]; without vonoprazan (control)): 261 ± 101 ng·h/mL | CL/F [2, 10]: 500 mL/min/kg | CL/F [2, 11]: 192 mL/min/kg | CL/F ([2]; without vonoprazan (control)): 1460 mL/min/kg | Cmax [2, 10]: 261 ± 110 ng/mL | Cmax [2, 11]: 525 ± 115 ng/mL | Cmax ([2]; without vonoprazan (control)): 127 ± 41.5 ng/mL | MRT last [2, 10]: 2.44 ± 0.3 h | MRT last [2, 11]: 3.28 ± 0.52 h | MRT last ([2]; without vonoprazan (control)): 2.09 ± 0.18 h | MRT inf [2, 10]: 2.52 ± 0.43 h | MRT inf [2, 11]: 3.36 ± 0.56 h | MRT inf ([2]; without vonoprazan (control)): 2.12 ± 0.17 h | Tmax [2, 10]: 0.95 ± 0.37 h | Tmax [2, 11]: 2.6 ± 0.55 h | Tmax ([2]; without vonoprazan (control)): 0.7 ± 0.21 h | Vd/F [2, 10]: 62.1 ± 15.4 L/kg | Vd/F [2, 11]: 19.9 ± 7.19 L/kg | Vd/F ([2]; without vonoprazan (control)): 187 ± 130 L/kg | half-life [2, 10]: 1.48 ± 0.46 h | half-life [2, 11]: 1.28 ± 0.53 h | half-life ([2]; without vonoprazan (control)): 1.39 ± 0.32 h | Decrease of Clz/F compared with control group [2, 12]: 65.73% | Increase of Cmax compared with control group [2, 12]: 1.05 fold | Decrease of CLz/F compared with control group [2, 13]: 86.87% | Decrease of Vz/F compared with control group [2, 13]: 89.35% | Elevation of Cmax compared with control group [2, 13]: 3.12 fold | Elevation of Tmax compared with control group [2, 13]: 2.71 fold | Increase of AUC(0-∞) compared with control group [2, 13]: 6.37 fold | Increase of MRT(0-∞) compared with control group [2, 13]: 0.58 fold

Source: paper PMC7667002 (Drug Design, Development and Therapy, 2020)
